Published values collected from several papers.
Compare with care: the assays were run in different laboratories.
Target: Activin receptor type-2B (ACVR2B, Homo sapiens, UniProt Q13705)

The remaining binding of N[C@H]1CCN(c2nccc(-c3cnn4ncccc34)n2)C1 is reported as 93% (binding, competition with immobilised ligand; 1 µM).
CCN1CCN(Cc2ccc(C(=O)Nc3ccc(C)c(Oc4ccc5c(c4)CC(=O)N5)c3)cc2C(F)(F)F)CC1 gave a remaining binding of 100% (binding, competition with immobilised ligand; 1 µM).
The remaining binding of CNC(=O)[C@@H]1CC[C@@H](n2c(-c3ccc4cnccc4c3)nc3ccc(C(=O)NCc4cccc(C(N)=O)c4)cc32)C1 is reported as 100% (binding, competition with immobilised ligand; 1 µM).
For c1cnn2ncc(-c3ccnc(N4CCC45COC5)n3)c2c1, the remaining binding was 90% (binding; 1 µM).
Cc1cc(C)c(-n2ccn3nc(-c4cccnc4)cc23)cc1NC(=O)c1cc(C#N)cc(S(F)(F)(F)(F)F)c1 gave a remaining binding of 88.7% (binding, competition with immobilised ligand; 0.1 µM).
Cc1cnc(Nc2ccc(C(=O)N3CCC(N4CCCC4)CC3)cc2)nc1-c1cc2ccccc2s1 has a remaining binding of 61% (binding, competition with immobilised ligand; 1 µM).
F[C@@H]1CCN(c2nccc(-c3cnn4ncccc34)n2)C1 has a remaining binding of 100% (binding; 1 µM).
The remaining binding of COc1ncc2cc3ccccc3nc2c1C#N is reported as 90% (binding, competition with immobilised ligand; 5 µM).
The remaining binding of CN(C)c1nccc(-c2cnc3ncccn23)n1 is reported as 100% (binding; 1 µM).
With Cc1c[nH]c2nccc(Oc3c(F)cc(Nc4cc(Cl)nc(N)n4)cc3F)c12 the remaining binding was 100% (cell-free assay, competition with immobilised ligand; 0.1 µM).
COc1cnc(Nc2cccc(S(N)(=O)=O)c2)nc1N1CCN(c2ccccc2)C(=O)C1 gave a remaining binding of 100% (binding, competition with immobilised ligand; 1 µM).
For O=C(c1ccc(Nc2ncc(Cl)c(-c3cc4ccccc4s3)n2)cc1)N1CCC(N2CCCC2)CC1, the remaining binding was 53% (binding, competition with immobilised ligand; 1 µM).
O=C(Nc1cccnn1)N1CC(C/C=C/c2cncc(Oc3ccc(C(F)(F)F)cn3)n2)C1 gave a remaining binding of 98% (cell-free assay, competition with immobilised ligand; 1 µM).
The remaining binding of CN(c1nccc(-c2cnn3ncccc23)n1)C1CC1 is reported as 100% (binding; 1 µM).
For CN(C)C(=O)Cn1cc(-c2nc(C3(c4ccc(-c5cnc(N)nc5)cc4)CC3)no2)cn1, the remaining binding was 96% (binding, competition with immobilised ligand; 1 µM).
O=C(NCC1CCOCC1)c1n[nH]cc1NC(=O)c1c(F)cccc1F has a remaining binding of 98% (binding, competition with immobilised ligand; 1 µM).
O=c1nc(-c2ccccn2)sc2ccccc12 gave a remaining binding of 100% (binding, competition with immobilised ligand; 1 µM).
The remaining binding of CN(C)c1ncc(F)c(-c2cnn3ncccc23)n1 is reported as 95% (binding, competition with immobilised ligand; 1 µM).
For COc1cc(-c2cn(C3CCc4ccccc4N(CC(F)(F)F)C3=O)nn2)ccc1-n1ccc(C)n1 (centres unmarked), the remaining binding was 100% (binding, competition with immobilised ligand; 1 µM).
O=C(NCCCN1CCOCC1)c1ccc(Nc2nccc(-c3cc4ccccc4s3)n2)cc1 has a remaining binding of 89% (binding, competition with immobilised ligand; 1 µM).
